# NSD2 inh: inhibitors of human histone methyltransferase NSD2 | O96028 | NSD2 peptide methylation, AlphaScreen, 120 min | inhibition, % at 12.5 µM | 310,000 tested, 0.54% active; in the data active = inhibition above about 50%
# SUMO HTRF inh: inhibitors of human SUMOylation (UBC9); P63279; HTRF SUMOylation assay, SAE1/SAE2 + UBC9, in vitro; inhibition, % at 35 µM; 290,000 tested, 0.36% active; AID 2006; in the data active = inhibition above about 50%, passing the limit was not always enough
# Target sequence (P63279 whole entry, looked up): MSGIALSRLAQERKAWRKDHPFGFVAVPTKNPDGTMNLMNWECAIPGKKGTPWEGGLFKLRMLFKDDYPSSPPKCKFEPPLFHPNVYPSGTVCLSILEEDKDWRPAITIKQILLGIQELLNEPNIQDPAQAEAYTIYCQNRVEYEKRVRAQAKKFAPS
# TDP2 inh: blocks human TDP2 phosphodiesterase activity | recombinant TDP2, T5PNP hydrolysis, p-nitrophenol absorbance 415 nm | O95551 | inhibition, % at 12.8 µM | AID 720702 | 370,000 tested, 0.34% active;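 active = inhibition above the mean of all tested compounds plus 3 SD, set per campaign, cut at about 25% in these data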;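 note: 0% = DMSO with enzyme and 100% = buffer with substrate but no TDP2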
# Target sequence (O95551 whole entry, looked up): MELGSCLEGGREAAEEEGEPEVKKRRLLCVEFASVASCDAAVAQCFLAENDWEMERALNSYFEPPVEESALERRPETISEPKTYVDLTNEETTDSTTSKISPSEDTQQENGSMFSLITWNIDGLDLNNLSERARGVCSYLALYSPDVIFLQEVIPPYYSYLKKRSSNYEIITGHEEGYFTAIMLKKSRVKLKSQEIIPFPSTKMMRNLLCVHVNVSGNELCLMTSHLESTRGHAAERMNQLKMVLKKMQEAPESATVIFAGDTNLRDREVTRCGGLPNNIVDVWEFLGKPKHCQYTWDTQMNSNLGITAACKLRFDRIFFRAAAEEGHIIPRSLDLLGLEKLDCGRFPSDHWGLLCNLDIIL
#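 Assay system: Recombinant human TDP2 | Quantity: 120 nM TDP2 per well | Incubation: 2 h at 37 °C | Signal: Epi absorbance | Evaluation: Percent inhibition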
# Fh CTSL1 inh: blocks F. hepatica cathepsin L1 in PFM18AAP counter-screen. recombinant F. hepatica cathepsin L1, Z-Leu-Arg-MCA fluorescence. inhibition, % at 5.96 µM. 300,000 tested, 0.49% active;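 active = inhibition above the mean of all tested compounds plus 3 SD, set per screening campaign, cut at about 17% in these data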;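 note: 0% = plate median of test compound wells and 100% = 1 µM Z-Phe-Ala-diazomethylketone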
# * marks the source's active call; other numbers are inactive results; x = not tested or not shown. Rows were chosen to be rich in hits. Some 1.2% of all compounds tested hit in one or more screens of this group.
SMILES,NSD2 inh,SUMO HTRF inh,TDP2 inh,Fh CTSL1 inh
CC(C)(C)c1ccc(-c2nnc(SCC(=O)Nc3ccc(S(=O)(=O)Nc4nccs4)cc3)n2-c2ccc(Cl)cc2)cc1,-7.4,x,5.5,x
CCN=C1NC(CCc2ccccc2)C(C(=O)OC)=C(C)N1Cc1ccccc1C(F)(F)F (configuration not stated),1.7,x,-2.6,x
CCOP(=O)(OCC)C(NC(=O)Nc1ccccc1)C(N)=O (configuration not stated),-1.8,19.9,-15.4,-2.6
O=C(O)/C=C\c1cn(-c2ccccc2)nc1-c1cc2ccccc2o1,2.1,59.0*,0.3,6.0
CC1=NN(c2ccccc2)C(=O)C1C(=O)c1ccccc1 (configuration not stated),11.6,5.0,8.9,-1.3
CC(C)CC(=O)Nc1nnc(SCC(=O)NC2CCCC2)s1,-4.4,x,8.4,x
Cc1cccc(Cn2nnc3c2C(=O)c2ccccc2C3=O)c1,-0.7,27.3,-7.1,18.9*
CC(C)C[C@H](NC(=O)c1ccc(Cl)cc1Cl)C(=O)N1CCC[C@H]1C(=O)NCc1ccccc1,x,x,-4.1,x
S=c1[nH]nc(-c2ccncc2)n1/N=C/C=C/c1ccco1,25.4,90.6*,6.8,5.1
COc1ccc(/C=N\NC(=O)/C(=C\Nc2nccc(C)n2)NC(=O)c2ccccc2)cc1,3.9,23.4,-6.5,20.1*
O=C(CSc1nnc(C2CCCCC2)o1)N1CCCCC1,-8.3,12.2,-4.6,22.7*
CCc1nc2ccc(C(=O)N3CCN(c4ccccc4)CC3)cn2c1N(CCC(C)C)CCN(C)C,10.1,x,4.3,x
COc1ccc(S(N)(=O)=O)cc1C(=O)N(C)CC(=O)Nc1ccc(N2CCOCC2)cc1,-6.0,9.0,-0.1,1.5
COc1cccc(N2C(=O)N(c3ccccc3)C3CS(=O)(=O)CC32)c1 (configuration not stated),3.4,5.4,-0.1,5.1
C/C(=N\NC(=O)c1cc(-c2ccco2)nc2ccccc12)c1cccnc1,2.0,60.1*,-7.9,7.7
O=C(NCCO)Nc1ccc2nc(-c3ccco3)c(-c3ccco3)nc2c1,x,98.1*,x,3.1
O=C(Nc1ccccc1-c1nc2ccccc2[nH]1)c1ccc(N2C(=O)CCC2=O)cc1,3.5,13.9,1.9,9.6
Cc1ccc(S(=O)(=O)N2CCOCC2)cc1C(=O)NCC1CCCO1 (configuration not stated),-0.7,8.7,-2.1,28.1*
S=C(Nc1cccc(Cl)c1)Nc1cccc2cnccc12,x,98.2*,x,1.6
CCOc1cc(N2CCOCC2)c(OCC)cc1NC(=O)COC(=O)c1cc(C)cc(C)c1,0.8,-14.1,11.7,50.0*
CCCN1C[C@@H](C)[C@@H](OC)CN(C)C(=O)c2ccc(NC(=O)c3cccc(F)c3)cc2OC[C@H]1C,x,x,-5.5,x
Cc1cc(C(=O)CCl)c(C)n1CCc1ccc(F)cc1,0.0,4.6,5.7,23.5*
CCN1CCN(C(=O)c2cccc(S(=O)(=O)Nc3c(C)n(C)n(-c4ccccc4)c3=O)c2)CC1,0.7,x,x,x
O=C(Nc1ccccc1)c1cc(C2CCCCN2C(=O)OCCF)on1 (configuration not stated),-2.9,x,6.3,x
Cc1cc(N(CN2CCCC2=O)C(=O)c2ccc(OC(C)C)cc2)no1,-1.7,10.5,-0.8,19.4*
SMILES,NSD2 inh,SUMO HTRF inh,TDP2 inh,Fh CTSL1 inh
Cc1ccc2oc(-c3cccc(NC(=O)c4ccc(Br)o4)c3C)nc2c1,-1.3,12.5,8.7,3.5
COc1ccc(-n2nc(C(=O)N3CCC(N4CCCCC4)CC3)c3c4ccccc4n(C)c3c2=O)cc1,9.4,8.4,8.7,19.0*
CC1=C(Nc2ccc(C(=O)O)cc2)C(=O)c2ccccc2C1=O,16.1,-7.2,1.1,-1.0
O=[N+]([O-])c1ccccc1C(=Nc1ccccc1)c1c(O)cc(O)cc1O,4.3,x,5.9,x
COc1cc(OC)c(C2CC(=O)N3CN(c4ccccc4C)CSC3=C2C#N)cc1OC (configuration not stated),x,23.5,-3.2,30.8*
COc1ccc2ccccc2c1C1CC(=O)N2CN(C3CCCCC3)CSC2=C1C#N (configuration not stated),x,21.9,-3.8,-0.5
CC1=C(C(=O)N2CCCCCC2)CC(CC(=O)NC2CCCC2)C(=O)N1CCC1=CCCCC1 (configuration not stated),7.9,x,10.2,x
CCCCC(=O)NC(=O)NC(c1ccccc1)c1ccccc1,-2.5,-1.1,-16.7,32.6*
Cc1cc2oc(=O)cc(-c3cc4ccccc4o3)c2cc1O,7.7,x,8.1,1.8
CN(C)c1ccc(N2C(=O)CSC2=S)cc1,7.9,72.6*,4.9,-1.5
COc1cc(C(C)=O)ccc1OCC(O)CN1CCN(c2ccccc2)CC1 (configuration not stated),-2.6,-1.8,4.7,-0.5
COc1ccc(C(=O)Oc2ccc(C)cc2)cc1S(=O)(=O)N1CCOCC1,x,x,-6.4,x
N#Cc1cnn2c(-c3ccccc3)ccnc12,1.3,50.3*,4.2,3.0
CC(C)CCNC(=O)NC(=O)COC(=O)CNC(=O)C1CCCCC1,-2.3,-11.0,2.0,26.4*
O=S(=O)(O)c1cc(Cl)cc(N=Nc2ccc(O)cc2O)c1O,112.6*,x,12.7,x
COc1ccc(Cc2nnc(SCC(=O)N3CCCCC3)o2)cc1,1.0,1.8,4.1,17.2*
CC(C)(C)[C@H]1COC(=O)[C@@H](Cc2ccc(F)cc2)CC/C=C/C[C@@H](CC(=O)N[C@H](CO)Cc2ccccc2)C(=O)N1,x,x,-2.6,x
COC(=O)C1=C(C)N(Cc2cccc(C(F)(F)F)c2)C(=NCC2CC2)NC1c1ccc(F)cc1 (configuration not stated),x,x,-0.5,x
CSc1nsc(SCC(=O)Nc2ccc3c(c2)OCCO3)n1,-6.3,-1.0,-0.2,-0.2
COc1ccc(CCC(=O)Nc2c(-c3ccc(N(C)C)cc3)[nH][nH]c2=O)cc1,x,x,60.1*,x
CC(c1c[nH]c2ccccc12)c1cn(C)c2ccccc12 (configuration not stated),x,x,4.7,x
CCCCN1C(=O)C(=O)NC[C@@H]1Cc1ccc(O)cc1,-0.8,x,0.9,x
COc1cc(/C=C2/C(=O)NN(c3ccc(C)c(Cl)c3)C2=O)cc([N+](=O)[O-])c1O,21.8,-10.2,-5.2,x
Nc1cc(CN2C(=O)c3ccccc3C2=O)cc(Cl)c1O,x,-11.6,-7.1,25.1*
O=C(N/N=C/c1ccncc1)c1cccc(NC(=O)c2ccc(Cl)cc2)c1,x,62.0*,-2.8,-1.5
SMILES,NSD2 inh,SUMO HTRF inh,TDP2 inh,Fh CTSL1 inh
CCOc1ccc(-n2c(SCC(=O)Nc3ccc(CC)cc3)nc3n[nH]c(C)c3c2=N)cc1,-0.1,55.7*,-19.3,-0.1
O=C(c1ccc(Cl)c(S(=O)(=O)N2CCCC2)c1)N1CCN(c2ccccc2)CC1,1.3,3.4,-6.6,34.7*
CC(C)CCOP(=O)(c1ccc(N(C)C)cc1)C(Nc1ccccc1)c1ccc(N(C)C)cc1 (configuration not stated),15.7,14.7,-7.2,2.9
C=CCn1c(N)c(C(=O)Nc2ccccc2)c2nc3ccccc3nc21,-13.8,90.9*,-3.9,3.5
Cc1ccc([N+](=O)[O-])cc1N=Nc1c(-c2ccc([N+](=O)[O-])cc2)[nH]n(C(N)=S)c1=O,x,22.0,x,x
CCN(CC)c1ccc2nc3ccc(N)cc3[n+](-c3ccccc3)c2c1,71.8*,x,-11.0,x
N#CC(c1nc2ccccc2nc1N1CCCCC1)S(=O)(=O)c1ccc(Cl)cc1 (configuration not stated),x,74.9*,x,x
Cc1ccccc1Cn1nnc2c1C(=O)c1ccccc1C2=O,0.6,x,5.9,25.4*

# Compound activity deposited in PubChem BioAssay by several laboratories.
